High-throughput results deposited in PubChem BioAssay by Sanford-Burnham Center for Chemical Genomics.
Most compounds without a hit are left out; they make up all but 2.3% or so of the library.
SUMO1-SIM PPI: SUMO1-SIM interaction modulation | inhibition, % at 20 µM | SUMO1 binding to a labelled peptide, TR-FRET, 1 h | P63165 | 360,000 tested, 0.33% active | AID 602429; in the data active = inhibition above about 37%
Scp-1 inhibitor: inhibitors of human Scp-1 phosphatase; inhibition, % at 20 µM; Recombinant Scp1, phosphopeptide, malachite green phosphate absorbance; 340,000 tested, 0.88% active;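 active = inhibition above about 50% at 20 µM, limit read from the data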;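 note: plate controls were DMSO wells with enzyme for no effect and wells lacking enzyme for full effect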
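Test system: SCP-1 phosphatase catalytic domain, residues 76-261; measured by: colorimetric phosphate reagent with accelerator and stabiliser, absorbance at 630 nm; timing: enzyme reaction 45 min at room temperature, colour 5 min, stabilisation 30 min; also added: Phosphorylated 17-residue peptide substrate; compound dosing: one concentration, 20 µM, with 1.0% DMSO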
Rpn11 inh: Rpn11 (human) deubiquitinase inhibition; O00487; 360,000 tested, 0.59% active; human 26S proteasome, Ub4-pepOG fluorescence polarization; 20S core pre-blocked with epoxomicin; inhibition, % at 20 µM; AID 588493;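 active = inhibition at 20 µM, scaled to each plate's controls, above about 33%, limit read from the data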
STEP inh: inhibitors of human striatal-enriched phosphatase STEP. P54829. recombinant STEP, OMFP fluorogenic substrate, fluorescence. inhibition, % at 20 µM. 360,000 tested, 0.25% active. AID 588621;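 active = inhibition at 20 µM, scaled per plate between control wells, above about 37%, limit read from the data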;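 note: 0% = DMSO with enzyme and substrate and 100% = substrate only without enzyme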
Target sequence (P54829 whole entry, looked up): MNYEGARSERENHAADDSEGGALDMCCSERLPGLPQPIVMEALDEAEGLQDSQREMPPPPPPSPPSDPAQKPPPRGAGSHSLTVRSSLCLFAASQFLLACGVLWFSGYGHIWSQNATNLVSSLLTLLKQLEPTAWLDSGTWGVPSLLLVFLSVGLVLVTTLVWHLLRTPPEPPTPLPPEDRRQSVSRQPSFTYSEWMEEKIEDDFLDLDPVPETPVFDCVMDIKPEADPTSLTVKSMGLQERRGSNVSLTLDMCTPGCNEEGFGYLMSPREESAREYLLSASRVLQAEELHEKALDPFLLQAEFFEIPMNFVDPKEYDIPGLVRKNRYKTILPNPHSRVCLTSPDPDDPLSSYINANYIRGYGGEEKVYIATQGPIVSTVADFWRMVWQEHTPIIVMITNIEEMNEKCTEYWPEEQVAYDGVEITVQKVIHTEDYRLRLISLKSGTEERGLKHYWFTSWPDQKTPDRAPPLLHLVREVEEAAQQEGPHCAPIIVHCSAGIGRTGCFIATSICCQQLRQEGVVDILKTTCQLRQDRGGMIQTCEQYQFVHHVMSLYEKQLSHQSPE
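material = STEP tyrosine phosphatase | reagent = fluorogenic phosphatase substrate OMFP at 25 µM final | doses = single compound dose of 20 µM, 1% DMSO final | schedule = 20 min reaction, room temperature, in the dark | measured by = fluorescence, 480/540 nm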
LMPTP inh: blocks human LMPTP phosphatase; inhibition, % at 20 µM; 360,000 tested, 0.22% active; recombinant LMPTP-A, OMFP fluorogenic substrate, fluorescence intensity; P24666;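 active = compounds that cut the enzyme signal by at least half of the control window in the single-dose screen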;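 note: plate controls were DMSO wells with enzyme plus substrate for no effect and substrate without enzyme for full effect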
Target sequence (P24666 whole entry, looked up): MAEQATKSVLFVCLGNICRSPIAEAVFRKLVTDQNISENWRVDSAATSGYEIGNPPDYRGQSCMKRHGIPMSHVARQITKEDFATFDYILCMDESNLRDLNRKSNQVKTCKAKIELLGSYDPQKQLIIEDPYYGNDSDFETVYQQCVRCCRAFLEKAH
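Buffer or medium: Bis-Tris pH 6.0, DTT, detergent; Assay system: LMPTP-A enzyme; Quantity: 0.625 nM enzyme; Detection: endpoint fluorescence intensity; Times: 50 min dark incubation at room temperature; Controls: substrate-only low control, DMSO enzyme-plus-substrate high control; Doses: single 20 µM dose; Read-out: percent inhibition versus substrate-only and uninhibited controls; Reagent: 400 µM OMFP.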
DNMT1 inh: inhibitors of human DNMT1 | P26358 | DNMT1 molecular beacon, Hinp1I cleavage, fluorescence | inhibition (reported as % activation of signal), % at 10 µM | 360,000 tested, 0.83% active; in the data active = inhibition above about 50%
DNMT1 inh conf: DNMT1 inhibition confirmation, single concentration. 2,300 tested, 8% active. shares compounds with DNMT1 inh. DNMT1 molecular beacon HinP1I cleavage, fluorescence. inhibition, % at 10 µM;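 active = average inhibition of at least 30% in the single-concentration confirmation test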
DNMT1 interf: counter-screen for DNMT1 inhibitors: spectral interference; shares compounds with DNMT1 inh; DNMT1 molecular beacon spectral interference counterscreen, fluorescence 485/520; activation (fluorescence interference), % at 10 µM; 2,300 tested, 1% active;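 active = activation of at least 30% at 10 µM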;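 note: DNMT1 catalytic domain with a HinP1I cleavage step and a FAM/dabcyl DNA beacon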
The depositor's hits bear a star; nt = no result shown.

SMILES	SUMO1-SIM PPI	Scp-1 inhibitor	Rpn11 inh	STEP inh	LMPTP inh	DNMT1 inh	DNMT1 inh conf	DNMT1 interf
Cc1ccc(N=Cc2nc(-c3ccc(C)cc3)oc2O)cc1	-3.4	1.6	22.2	-2.4	-0.6	5.0	nt	nt
S=c1[nH]nc(-c2ccccn2)n1/N=C/c1ccc(-c2ccccc2Br)o1	-12.0	-0.7	10.2	2.5	-0.1	-3.4	nt	nt
CCCCC(O)(CCCC)C(=O)NN(C(=O)c1cccnc1Cl)c1ccccc1	-2.7	-5.1	3.8	0.1	-0.6	1.9	nt	nt
OCCOCCN1CCN(C2=Nc3ccccc3Sc3ccccc32)CC1	1.7	-6.3	-1.6	-2.7	2.3	-0.6	nt	nt
C[C@H]1CN([C@@H](C)CO)C(=O)c2cccc(NS(=O)(=O)c3cn(C)cn3)c2O[C@H]1CN(C)S(C)(=O)=O	-2.1	10.6	1.2	-1.7	-0.8	2.1	nt	nt
O=C(CSc1nc2scc(-c3ccco3)c2c(=O)n1-c1ccccc1)NCC1CCCO1 (centres undefined)	11.2	-4.6	19.6	11.2	24.8	93.5*	-0.3	-3.4
CCOC(=O)C1=C(COC(=O)CNS(=O)(=O)c2ccc(C)c(C)c2)NC(=O)NC1C (centres undefined)	2.4	nt	-3.8	-3.5	-1.4	2.6	nt	nt
CCOC(=O)N1CCN(Cc2nc(CC3CC3)no2)CC1	2.6	-4.7	-2.9	-1.4	-0.6	81.6*	3.5	2.6
COc1ccc(C(=O)N/N=C/c2sc3ccccc3c2O)cc1	-13.4	-13.0	nt	-5.5	1.1	-10.0	nt	nt
CN(Cc1ccccc1)C(=O)[C@@H]1CCCN1C(=O)[C@@H]1CCCN1C(=O)c1cccc(Cl)c1	1.8	nt	nt	nt	-1.3	nt	nt	nt
O=C(O)CCc1ccc(-c2ccccc2)n1Cc1ccco1	2.8	-3.6	-0.4	-1.3	1.0	27.1	nt	nt
Cc1cc(Br)cn2c(Cc3cccc(F)c3)c(-c3ccc(C#N)cc3)nc12	-4.5	nt	nt	nt	2.8	nt	nt	nt
Cc1cccc(C)c1Nc1nnc(SCC(=O)c2ccc3c(c2)NC(=O)CO3)s1	1.1	-4.9	-6.8	9.2	6.1	-2.9	nt	nt
CCOc1cc2c(C#N)c(N3CCOCC3)nc(N)c2c(N)n1	11.9	11.5	8.4	1.4	8.8	17.9	nt	nt
CC(SC(C)C(=O)NN=Cc1cccc(Cl)c1)C(=O)NN=Cc1cccc(Cl)c1 (centres undefined)	-1.4	-6.7	-7.0	-0.5	-0.9	64.8*	5.5	6.6
Nc1sc2c(c1C(=O)NCCc1ccccc1)CCCC2	-2.4	nt	nt	nt	-0.4	nt	nt	nt
COc1cccc(CN(CC(=O)NCc2ccco2)C(=O)CNS(=O)(=O)c2ccccc2)c1	1.1	0.1	-2.1	0.3	-0.6	57.1*	7.0	8.2
CCOC(=O)c1ccc(NC(=O)c2cn(-c3ccccc3)nc2-c2ccncc2)cc1	0.3	10.1	1.5	-1.9	1.2	-7.2	nt	nt
COc1cccc(C(=O)N2CCC[C@@H]2C(=O)N2CCC[C@H]2C(=O)NCc2ccncc2)c1	-2.9	nt	nt	nt	-0.6	nt	nt	nt
CN(C)C(CNC(=O)C1CC(=O)N(c2cccc(C(F)(F)F)c2)C1)c1ccccc1 (centres undefined)	-0.6	nt	2.8	-1.1	-2.9	90.8*	1.9	3.9
Clc1ccc2c(N/N=C/c3ccccc3Br)ccnc2c1	-2.3	5.7	4.6	7.4	12.5	28.0	nt	nt
CSc1ccc(CN2CCC(n3nccc3NC(=O)C3CCOC3)CC2)cc1 (centres undefined)	2.5	-7.3	7.3	-4.4	0.0	0.1	nt	nt
Cc1ccc(NC(=O)CCCN2C(=O)/C(=C/C=C/c3ccccc3)SC2=S)cc1	1.3	-7.3	31.9	0.9	1.3	-6.8	nt	nt
COC(=O)C[C@@H]1C[C@H]2c3cc(NC(=O)Nc4ccccc4F)ccc3O[C@H]2[C@H](CO)O1	-1.2	nt	-5.4	-1.4	-3.0	7.1	nt	nt
Cc1ccc(NC(=O)Cn2cnc(C(=O)Nc3ccc(C)c(C)c3)n2)cc1C	-2.5	4.1	-6.7	1.1	-0.5	51.8*	1.9	3.0
SMILES	SUMO1-SIM PPI	Scp-1 inhibitor	Rpn11 inh	STEP inh	LMPTP inh	DNMT1 inh	DNMT1 inh conf	DNMT1 interf
COc1ccc(N(C(=O)c2snc(C(N)=O)c2N)C(C(=O)NC2CCCCC2)c2ccc(C)o2)cc1 (centres undefined)	0.1	-7.4	-3.0	2.7	0.7	-3.6	nt	nt
COc1ccc(C(=O)NC(=S)Nc2nnn(C)n2)cc1	0.9	-14.1	-2.7	-3.2	0.3	86.1*	3.5	6.6
Cc1c(Cl)cnc(NC(=O)COC(=O)c2ccc([N+](=O)[O-])s2)c1Cl	21.5	43.0	2.5	3.7	4.5	63.3*	1.7	-2.9
O=C(/C=C/[C@H]1O[C@@H](n2ccc(=O)[nH]c2=O)[C@H](O)[C@@H]1O)NCCCc1ccccc1	1.6	nt	0.1	-4.3	-3.0	79.5*	1.1	3.2
COc1cc([N+](=O)[O-])ccc1-c1ccc(/C=C2\C(=O)ON=C2c2ccccc2)o1	64.1*	3.1	15.8	4.1	3.2	80.0*	17.8	-5.9
CCCN(CC1CC1)c1nc(N)c2c(N)nc(OC)cc2c1C#N	34.8	-4.1	13.2	2.8	13.5	52.0*	9.7	7.0
Cc1cc(C)cc(Nc2nc3c(S(=O)(=O)c4ccccc4)nnn3c3ccccc23)c1	-3.7	-1.2	-0.9	3.3	-0.9	53.9*	2.7	-4.0
CCC(NC(=O)c1cccc(Cn2nc(C)c([N+](=O)[O-])c2C)c1)c1ccc(C(C)C)cc1 (centres undefined)	1.3	-0.3	5.2	0.4	5.2	54.8*	1.7	5.0
Cc1cccc(NC(=O)CSCC(=O)Nc2cc(C(F)(F)F)ccc2N2CCOCC2)c1	-3.9	nt	1.5	-1.1	2.3	-1.8	nt	nt
CC(C)NC(=S)NN(c1ccccc1)c1ccccc1	4.4	8.1	-7.5	1.1	-0.3	108.4*	0.8	-0.9
COC(=O)c1ccccc1NC(=O)c1cc(-c2cccs2)on1	0.4	0.2	3.3	1.5	5.0	56.2*	3.1	-3.2
CC1(C(=O)Nc2ccc3nc[nH]c3c2)CCN1C(=O)C1(c2ccccc2)CC1 (centres undefined)	0.4	nt	-2.1	-3.2	0.7	101.1*	3.5	3.1
S=c1[nH]nc(-c2ccccc2Cl)n1/N=C/C=C/c1ccco1	3.5	14.7	11.6	0.0	2.9	23.5	nt	nt
O=C(Nc1ccc(F)cc1)c1ccc(NC(=O)C2CCCO2)cc1 (centres undefined)	4.0	0.1	-0.3	0.8	-1.0	2.2	nt	nt
C[C@@H]1CN([C@@H](C)CO)C(=O)c2cccc(NS(C)(=O)=O)c2O[C@H]1CN(C)Cc1ccc(C(=O)O)cc1	-2.6	-7.7	-6.1	2.8	-0.9	0.5	nt	nt
CCOC(=O)C1=C(C)NC(SC)=NC1c1ccc(OC)cc1 (centres undefined)	-0.5	5.1	-5.2	-0.6	-1.5	3.6	nt	nt
NC(=O)CC(NC(=O)Cc1ccc(Br)cc1)c1ccc(N2CCC(Br)CC2)c([N+](=O)[O-])c1 (centres undefined)	-2.1	4.0	-1.3	1.4	1.5	76.7*	-4.4	-3.0
